# AI-2 QS mod = modulators of Vibrio harveyi AI-2 quorum sensing system; actives 0.4% (n = 300,000); activity change, % at 7.5 µM; AID 2094; Vibrio harveyi JMH597 AI-2 luminescence/OD600 ratio, 9 h; active compounds read low; strain lacks LuxN and CqsS sensors; 0 = neutral-control median; in the data active = activity change below about -75%, passing the limit was not always enough;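 also: luminescence divided by OD600 gain over 9 h not by final OD600 alone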
# MsrA act = activates bovine MsrA enzyme. activation, % at 10.6 µM. actives 0.3% (n = 360,000). purified bovine MsrA, absorbance read-out; in the data active = activation above about 7.5%
# TbMetRS inhib = Trypanosoma brucei MetRS inhibition; actives 0.4% (n = 360,000); purified T. brucei MetRS, ATP depletion, Kinase-Glo luminescence; inhibition, % at 11.9 µM;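 active = inhibition above a per-plate cutoff of the control wells' mean inhibition plus 3 SD, cut at about 5.5% in these data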
#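 technique = Kinase-Glo luminescence, ATP depletion format | system = purified MetRS (methionyl-tRNA synthetase) enzyme from Trypanosoma brucei | timing = 15 min preincubation, 2 h reaction, all 25 °C | evaluation = percent inhibition versus plate control medians | dosing = single dose, 11.9 µM final nominal, 0.9% final DMSO | also added = substrates ATP, L-methionine and bulk Escherichia coli tRNA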
# MsrA inh = inhibitors of bovine MsrA; actives 0.75% (n = 360,000); inhibition, % at 15.5 µM; purified bovine MsrA, absorbance read-out; in the data active = inhibition above about 4.5%
# m5-HT2A agonist = activates the mouse 5-HT2A serotonin receptor; CHO-K1 mHTR2A beta-arrestin complementation, luminescence; percent of 30 µM serotonin response; actives 0.66% (n = 360,000); activation, % at 7.6 µM;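 active = activation above a run cutoff, the mean activation of all tested compounds plus 3 SD, cut at about 14% in these data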
# AHR act = activators of human aryl hydrocarbon receptor | P35869 | AHR-responsive luciferase reporter cells, luminescence | activation, % at 5 µM | actives 2.5% (n = 320,000); in the data active = activation above about 47%
# Target sequence (P35869 whole entry, looked up): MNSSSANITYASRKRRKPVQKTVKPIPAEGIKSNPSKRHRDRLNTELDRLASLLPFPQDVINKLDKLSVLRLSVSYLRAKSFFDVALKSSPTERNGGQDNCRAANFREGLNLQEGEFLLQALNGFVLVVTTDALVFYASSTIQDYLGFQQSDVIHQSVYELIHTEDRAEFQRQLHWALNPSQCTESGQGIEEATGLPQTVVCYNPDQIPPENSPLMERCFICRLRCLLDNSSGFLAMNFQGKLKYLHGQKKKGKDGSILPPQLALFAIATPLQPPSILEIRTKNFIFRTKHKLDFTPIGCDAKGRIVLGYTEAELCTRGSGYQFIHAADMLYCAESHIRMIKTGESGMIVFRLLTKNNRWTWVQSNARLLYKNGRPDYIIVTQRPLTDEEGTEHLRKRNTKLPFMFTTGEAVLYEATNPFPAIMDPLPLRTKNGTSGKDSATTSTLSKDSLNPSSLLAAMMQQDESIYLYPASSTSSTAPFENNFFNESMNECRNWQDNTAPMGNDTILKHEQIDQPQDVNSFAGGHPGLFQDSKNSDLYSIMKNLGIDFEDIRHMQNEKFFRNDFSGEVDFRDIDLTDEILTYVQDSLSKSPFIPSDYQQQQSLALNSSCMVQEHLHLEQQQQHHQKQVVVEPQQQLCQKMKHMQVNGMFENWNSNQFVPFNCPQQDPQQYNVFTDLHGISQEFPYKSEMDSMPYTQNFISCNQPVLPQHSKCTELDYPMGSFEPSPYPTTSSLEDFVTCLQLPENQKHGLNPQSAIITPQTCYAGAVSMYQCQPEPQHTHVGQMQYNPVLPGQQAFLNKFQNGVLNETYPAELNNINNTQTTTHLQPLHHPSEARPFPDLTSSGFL
# Hits are given with their value; . = inactive; / = no result given. Shown are actives, neighbours in structure and some others; about 4.4% of the full set was active somewhere.
SMILES,AI-2 QS mod,MsrA act,TbMetRS inhib,MsrA inh,m5-HT2A agonist,AHR act
COc1ccc(S(=O)(=O)N2CCCCC2)cc1NC(=O)Cn1cnc2c1c(=O)n(C)c(=O)n2C,/,.,.,.,.,.
COc1ccc(CC(=O)O/N=C(\N)c2ccccn2)cc1OC,.,.,.,.,.,/
Cc1ccc(-c2cc(C(F)F)n3ncc(C(=O)N4CCCCC4c4cccnc4)c3n2)cc1 (stereo not drawn),.,.,.,.,.,.
Cc1c(C(=O)Nc2ccc(Cl)cc2)c2ccccn2c1CCc1ccncc1,.,.,.,.,.,87
Cc1nc(Cn2c3ccc(NC(=S)NC4CCCCC4)cc3c(=O)n2C)cs1,/,.,.,.,.,/
COc1ccc2c(c1)c1nnc(SCC(=O)N3C(C)CCCC3C)nc1n2C (stereo not drawn),.,.,.,.,.,50
Nc1cc(-c2ccc(Br)cc2)nc2cc(-c3ccccc3)nn12,.,.,.,.,.,.
Cc1ccc(S(=O)(=O)Nc2c(O)ccc3ccccc23)cc1,.,.,.,/,.,54
Cc1cc(-c2ccccc2)nc(N/N=C/c2ccccc2F)n1,.,.,.,.,.,68
COc1ccc(C=CC(=O)c2c(N)n(C)c(=O)n(C)c2=O)cc1,/,/,/,.,/,/
COc1ccc(C(=O)NCCNc2nc3cc(C)c(C)cc3cc2C)cc1,.,.,.,.,.,63
S=C1NCCN1c1ccc(Cl)cc1,/,/,/,.,/,/
CN(C)c1ccc(N=Cc2nc(-c3ccccc3)oc2OC(=O)c2cccc(Cl)c2)cc1,.,.,.,.,.,60.3
c1ccc2c(c1)ncn2Cc1nnc2sc(-c3ccc4c(c3)OCO4)nn12,.,.,.,.,.,50
Cc1ccc2nc(SCc3nnc(-c4cccs4)o3)[nH]c2c1,.,.,.,.,.,60
FCCCOc1ccc(-c2ccnc(-c3ccccc3)n2)cc1,.,.,.,.,.,52
COc1ccc(OC)c(-c2cc(C(=O)Nc3cccc(Cl)c3)no2)c1,.,.,.,.,.,55
CC(=O)c1cc2c(cc1NC(=O)CSc1nc3ccc(C)cc3[nH]1)OCO2,.,.,.,.,.,.
C=CCNC(=S)N(C)[C@H]1C[C@H]2c3[nH]c4c(-c5ccccc5)cccc4c3CCN2C(=O)[C@H]1[C@H](C)O,/,/,/,.,/,/
Cc1ccc(N=Nc2c(N)nn3c(N)c(C#N)c(C)nc23)cc1,.,.,.,.,.,75
CC(=O)N1CCN(c2ccc(N3CCN(Cc4ccccc4)[C@H](C)C3)c(C)c2)[C@@H](C)C1,/,/,/,.,/,/
COc1cc(OC)cc(C(=O)NCC2CCN(C(=O)C(=O)c3cccs3)CC2)c1,/,/,/,.,/,/
COc1ccccc1NC(=O)c1sc(Cl)nc1C,.,.,.,.,.,70
O=C(Nc1ccc(NC(=O)c2ccco2)c(Cl)c1)c1ccccc1,.,.,.,.,.,59
C=CCc1c(C)nc2c(-c3ccccc3)cnn2c1N1CCOCC1,.,.,.,.,.,/
SMILES,AI-2 QS mod,MsrA act,TbMetRS inhib,MsrA inh,m5-HT2A agonist,AHR act
COc1ccc(NS(=O)(=O)c2cccc(C(=O)NNC(=O)c3cc(C)oc3C)c2)cc1,.,.,.,.,.,.
Cc1ccc2nc(SCC(=O)N3CCOCC3)[nH]c2c1,.,.,.,.,.,.
COc1cccc2c(O)c(-c3ccccc3)c(=O)[nH]c12,.,.,.,.,.,.
COc1cccc(C(=O)NNC(=O)c2sccc2-n2cccc2)c1,.,.,.,.,.,69
CCCN(C(=O)/C=C/c1ccc(S(=O)(=O)N(CC)CC)cc1)C1CCS(=O)(=O)C1 (stereo not drawn),/,.,.,.,.,.
COC(=O)c1cc2c(c3c4cc(OC)ccc4n(C(=O)c4ccccc4)c13)C(=O)N(C1CCCCC1)C2,/,/,/,.,/,/
COc1cc2ccccc2cc1C(=O)NC1CCCC1,/,.,.,.,.,77
COCC(=O)Nc1c(C(=O)Nc2ccc3c(c2)OCCO3)oc2ccccc12,.,.,.,.,.,55
COc1ccc2[nH]cc(CCn3ccc(=O)c(C)c3C)c2c1,.,.,.,.,.,.
Cc1ccc(-n2nc(C)c3c2OC(N)=C(C#N)C3c2cccs2)cc1 (stereo not drawn),.,.,.,.,.,68
c1ccc2c(c1)OCC(c1nnc3sc(-c4ccc5c(c4)OCO5)nn13)O2 (stereo not drawn),.,.,.,.,.,48
O=C(CNC(=O)c1cccs1)OCC(=O)c1ccc([N+](=O)[O-])cc1,.,.,.,.,.,.
COc1cc(-c2nc3ccc(C)cn3c2NCc2ccccc2)ccc1-c1cccc(Cl)c1,/,.,.,.,.,73
CCOC1=C2[C@@H](CN(S(=O)(=O)c3ccc(C)cc3)[C@H]2c2ccccc2Cl)[C@H]2C(=O)N(C(C)(C)C)C(=O)[C@H]2C1,/,.,.,.,.,/
CC(Oc1ccc(Cl)cc1)C(=O)N(C)CC(=O)Nc1ccc(N2CCOCC2)cc1 (stereo not drawn),.,.,.,.,.,.
O=S(=O)(Nc1ccc(-n2cnnn2)cc1)c1cccc(Cl)c1,/,.,.,.,.,/
CC(C)c1ccc(NC(=O)COc2ccccn2)cc1,-83,.,.,.,.,.
CN1CCN(c2ccccc2NC(=O)c2ccc(-c3ccc(Cl)c(Cl)c3)o2)CC1,.,.,.,.,.,63
COc1ccc(CNC(=O)C2CCCN(c3ncnc4c3nc3n4CCCCC3)C2)cc1 (stereo not drawn),.,.,.,/,.,.
Cc1ccc(/C=N/Nc2nnc(Cl)c3ccccc23)cc1,.,.,.,.,.,61
Cc1ccc2sc(NC(=O)C3CC3)nc2c1C,.,.,.,.,.,.
CN(Cc1cn(-c2ccccc2)nc1-c1ccc2c(c1)OCO2)Cc1nccn1C,.,.,.,.,.,48
O=C(Nc1cccc(O)c1)c1cnn2cccnc12,.,.,.,.,.,50
Cc1ccc(-c2cc(C(=O)N/N=C/C=C/c3ccccc3)n[nH]2)s1,.,.,.,4.6,.,.
CCOC(=O)c1c(C)n(C)c2cc(-c3cccc(C(F)(F)F)c3)c(O)cc12,.,.,.,.,.,49
SMILES,AI-2 QS mod,MsrA act,TbMetRS inhib,MsrA inh,m5-HT2A agonist,AHR act
NNC(=O)c1oc2nc(-c3cccs3)cc(-c3ccco3)c2c1N,.,.,.,.,.,48
CSc1nsc(SC)c1C(=O)Nc1ccc(Cl)cc1,.,.,.,.,.,58.0
CC(=O)Nc1cccc(N(C)S(C)(=O)=O)c1,.,.,.,.,.,.
Cc1cc(C(=O)N2CCCC(N3CCN(c4ccccc4C)CC3)C2)no1 (stereo not drawn),/,.,.,.,.,/
COc1cc2ccccc2cc1C(=O)Nc1ccc(Br)cn1,.,.,.,.,.,/
Cc1cccc(NC(=O)NNC(=O)c2sccc2-n2cccc2)c1,.,.,.,.,.,53
CCN(CC(=O)Nc1c(F)cccc1F)C(=O)CSc1nnc(-c2ccco2)n1CC,.,.,.,.,.,.
N#Cc1nccnc1S(=O)(=O)c1cccs1,-132.0,/,/,.,/,.
